Experimental data of several laboratories.
Protocols differ between the studies behind these lines.
RAF1 Y340D/Y341D: RAF proto-oncogene serine/threonine-protein kinase (RAF1, Homo sapiens, UniProt P04049, Y340D/Y341D)
RAF1: RAF proto-oncogene serine/threonine-protein kinase (RAF1, Homo sapiens, UniProt P04049)

C#Cc1n[nH]c2c(-c3cn(C(C)c4ccccn4)c(=O)[nH]c3=O)cc(F)cc12 (stereo not shown)  inhibition (RAF1 Y340D/Y341D; enzyme activity, inhibitor; 1 µM): 15.5%
Cn1cncc1[C@](O)(COc1ccc(C#N)cc1-c1ccc(OC(F)(F)F)cc1)c1ccc(C#N)cc1  remaining binding (RAF1; cell-free assay, competition with immobilised ligand; 1 µM): 100%
Cn1cc(-c2cc(F)cc(N3CCn4c(cc5c4CCCC5)C3=O)c2CO)cc(Nc2ccc(N3CCN(C4COC4)CC3)cn2)c1=O  inhibition (RAF1 Y340D/Y341D; enzyme activity, inhibitor; 0.1 µM): 5%
C#Cc1n[nH]c2c(-c3cn([C@@H](C)c4ccccc4)c(=O)[nH]c3=O)cc(F)cc12  inhibition (RAF1 Y340D/Y341D; enzyme activity, inhibitor; 0.1 µM): 4.4%
Cn1cc(-c2cccc(N3CCc4c(sc5c4CC(C)(C)C5)C3=O)c2CO)cc(Nc2ccncn2)c1=O  inhibition (RAF1 Y340D/Y341D; enzyme activity, inhibitor; 1 µM): 10%
Cc1nn(C)cc1-c1nc2c(N3CCN(Cc4ccc(Cl)cc4)CC3)c(Cl)cnc2[nH]1  remaining binding (RAF1; binding, competition with immobilised ligand; 1 µM): 69%
O=c1[nH]c2ccccc2n1C1CCN(Cc2ccc(-c3[nH]c4cc5ncnc5cc4nc3-c3ccccc3)cc2)CC1  remaining signal (RAF1; cell-free assay; 0.5 µM): 94.7%
COc1ncccc1-c1cnn2ccc(N3CCN(C(=O)OC(C)C)CC3)nc12  remaining binding (RAF1; binding, competition with immobilised ligand; 1 µM): 60%
Nc1ncc(-c2nc(N3CCOCC3)nc(N3CCOCC3)n2)c(C(F)F)n1  remaining binding (RAF1; binding, competition with immobilised ligand; 10 µM): 98%
CC(C)(C)c1cc(C=C(C#N)C#N)cc(Br)c1O  remaining activity (RAF1; enzyme activity, inhibitor; 0.5 µM): 104%
